Measurements: ChEMBL document CHEMBL1132448, “Enantiospecific synthesis of 3-fluoromethyl-, 3-hydroxymethyl-, and 3-chloromethyl-1,2,3,4-tetrahydroisoquinolines as selective inhibitors of phenylethanolamine N-methyltransferase versus the alpha(2)-adrenoceptor” (J Med Chem, 1999)

Experiments:
[1] = Ratio of binding affinity of PNMT to alpha-2 receptors.
[2] = target: T1, Phenylethanolamine N-methyltransferase (Bos taurus, UniProt P10938); assay: In vitro inhibition of PNMT (Phenylethanolamine N-Methyltransferase).
T1 sequence (P10938 whole entry): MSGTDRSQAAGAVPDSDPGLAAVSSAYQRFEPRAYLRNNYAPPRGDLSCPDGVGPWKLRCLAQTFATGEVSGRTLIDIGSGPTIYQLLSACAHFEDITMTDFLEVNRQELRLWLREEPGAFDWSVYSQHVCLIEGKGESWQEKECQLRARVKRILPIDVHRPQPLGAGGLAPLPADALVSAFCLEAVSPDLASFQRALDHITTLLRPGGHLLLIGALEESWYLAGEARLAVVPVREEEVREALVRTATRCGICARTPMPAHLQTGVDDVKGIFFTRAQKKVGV

[3] = target: T2, Adrenergic receptor alpha-2 (Rattus norvegicus, UniProt P22086+P19328+P22909); assay: In vitro inhibition of [3H]clonidine binding at the alpha-2 adrenergic receptor.; type: protein assay
T2 sequence (P22086 whole entry): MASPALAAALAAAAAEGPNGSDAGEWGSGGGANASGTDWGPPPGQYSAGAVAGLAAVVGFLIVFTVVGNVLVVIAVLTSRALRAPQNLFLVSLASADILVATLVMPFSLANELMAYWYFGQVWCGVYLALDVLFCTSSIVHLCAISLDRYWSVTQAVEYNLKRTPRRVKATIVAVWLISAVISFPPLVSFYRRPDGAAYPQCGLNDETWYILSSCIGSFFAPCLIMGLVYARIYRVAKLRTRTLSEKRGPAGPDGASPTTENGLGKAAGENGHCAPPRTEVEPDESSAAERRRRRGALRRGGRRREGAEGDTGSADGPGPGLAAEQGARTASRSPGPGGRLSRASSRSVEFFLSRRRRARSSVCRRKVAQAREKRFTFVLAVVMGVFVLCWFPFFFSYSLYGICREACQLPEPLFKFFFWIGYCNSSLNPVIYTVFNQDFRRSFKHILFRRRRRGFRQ
T2 sequence (P19328 whole entry): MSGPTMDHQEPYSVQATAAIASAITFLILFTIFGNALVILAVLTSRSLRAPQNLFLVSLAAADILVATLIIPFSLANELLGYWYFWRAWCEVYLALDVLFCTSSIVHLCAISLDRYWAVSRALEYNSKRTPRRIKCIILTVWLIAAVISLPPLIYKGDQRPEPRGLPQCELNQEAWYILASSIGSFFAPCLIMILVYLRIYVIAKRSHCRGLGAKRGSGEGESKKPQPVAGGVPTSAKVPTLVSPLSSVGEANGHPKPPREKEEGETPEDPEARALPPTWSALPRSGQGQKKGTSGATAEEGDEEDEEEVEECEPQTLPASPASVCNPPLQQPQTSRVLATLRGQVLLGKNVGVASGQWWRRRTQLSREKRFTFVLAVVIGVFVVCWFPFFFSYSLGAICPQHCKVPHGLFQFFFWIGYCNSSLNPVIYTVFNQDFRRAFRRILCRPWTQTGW
T2 sequence (P22909 whole entry): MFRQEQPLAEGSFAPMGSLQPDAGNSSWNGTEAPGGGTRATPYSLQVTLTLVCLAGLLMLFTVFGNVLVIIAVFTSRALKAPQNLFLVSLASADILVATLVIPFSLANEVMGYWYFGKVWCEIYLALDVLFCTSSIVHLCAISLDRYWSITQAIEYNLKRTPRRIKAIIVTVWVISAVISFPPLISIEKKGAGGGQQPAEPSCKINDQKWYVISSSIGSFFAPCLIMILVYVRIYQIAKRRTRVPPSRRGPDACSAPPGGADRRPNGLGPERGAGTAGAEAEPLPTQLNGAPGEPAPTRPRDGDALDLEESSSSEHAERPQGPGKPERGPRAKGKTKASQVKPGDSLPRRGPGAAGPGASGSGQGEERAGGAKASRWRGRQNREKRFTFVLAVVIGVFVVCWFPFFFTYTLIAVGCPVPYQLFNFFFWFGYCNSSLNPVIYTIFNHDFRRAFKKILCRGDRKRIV
Procedure, shortened: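 Membranes from male Sprague-Dawley rat cortex, homogenized and washed in 50 mM Tris/HCl pH 7.7. Incubated with [3H]clonidine (final 2.0 nM) and various inhibitor concentrations, 1 mL final volume, 25 °C for 30 min. Terminated by vacuum filtration on GF/B filters and counted. Nonspecific binding defined with 2 µM phentolamine. IC50 by log-probit analysis; Ki = IC50/(1 + [clonidine]/KD).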

SMILES	Selectivity [1]	Ki [2] [nM]	Ki [3] [nM]
c1ccc2c(c1)CCNC2	0.35		
CC1Cc2ccccc2CN1 (centres undefined)	0.36		
N#Cc1ccc2c(c1)CN[C@H](CF)C2	170	3500	580000
CCC1Cc2ccccc2CN1 (centres undefined)	0.028		
OC[C@H]1Cc2ccccc2CN1	7.9		
FC[C@@H]1Cc2ccc(Br)cc2CN1	36	470	17000
C[C@H]1Cc2ccc([N+](=O)[O-])cc2CN1	41	1300	53000
O=[N+]([O-])c1ccc2c(c1)CN[C@H](CF)C2	160	880	140000
O=[N+]([O-])c1ccc2c(c1)CN[C@@H](CF)C2	90	520	47000
O=S(=O)(Nc1ccc(Cl)cc1)c1ccc2c(c1)CNC(CF)C2 (centres undefined)	220		
OCC1Cc2ccccc2CN1 (centres undefined)	6		
N#Cc1ccc2c(c1)CNC(CF)C2 (centres undefined)	420		
O=S(=O)(Nc1ccc(Cl)cc1)c1ccc2c(c1)CN[C@@H](CF)C2	350	280	97000
C[C@@H]1Cc2ccccc2CN1	0.49	1000	490
FC[C@H]1Cc2ccc(Br)cc2CN1	6.1	510	3100
C[C@@H]1Cc2ccc([N+](=O)[O-])cc2CN1	76	250	19000
NS(=O)(=O)c1ccc2c(c1)CNC(CO)C2 (centres undefined)	4100		

SMILES	Selectivity [1]	Ki [2] [nM]	Ki [3] [nM]
O=S(=O)(Nc1ccc(Cl)cc1)c1ccc2c(c1)CN[C@H](CF)C2	53	1900	101000
O=[N+]([O-])c1ccc2c(c1)CN[C@H](CCl)C2	410	660	270000
OC[C@H]1Cc2ccc(Br)cc2CN1	3.2	380	1200
O=[N+]([O-])c1ccc2c(c1)CN[C@@H](CCl)C2	210	470	100000
FC[C@@H]1Cc2ccccc2CN1	3.7	9900	37000
O=[N+]([O-])c1ccc2c(c1)CNC(CF)C2 (centres undefined)	140		
OC[C@@H]1Cc2ccccc2CN1	1.1		
C[C@H]1Cc2ccccc2CN1	0.15	38000	5700
ClC[C@H]1Cc2ccccc2CN1	0.66	3500	2300
OC[C@@H]1Cc2ccc(Br)cc2CN1	2	480	970
FCC1Cc2ccccc2CN1 (centres undefined)	2.5		
Clc1ccc2c(c1Cl)CNCC2	0.095		
ClC[C@@H]1Cc2ccccc2CN1	0.55	12000	6600
N#Cc1ccc2c(c1)CN[C@@H](CF)C2	370	970	360000
FC[C@H]1Cc2ccccc2CN1	4.2	690	2900
FCC1Cc2ccc(Br)cc2CN1 (centres undefined)	10		
NS(=O)(=O)c1ccc2c(c1)CNC(CF)C2 (centres undefined)	1000		
